# Screening data deposited in PubChem by The Scripps Research Institute Molecular Screening Center.
# Most compounds without a hit are left out; they make up all but 2.8% or so of the library.
# HTRA1 inh: HTRA1 (human) protease inhibition | Q92743 | 340,000 compounds, 0.5% hits | inhibition, % at 5.96 µM | recombinant HTRA1, FP-rhodamine activity-based probe, fluorescence polarization; in the data active = inhibition above about 36%;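 note: 0% = enzyme with DMSO and 100% = wells lacking enzyme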
# PAFAH1B2 inh: blocks human PAF acetylhydrolase 1b catalytic subunit 2; recombinant PAFAH1B2, FP-rhodamine activity probe, fluorescence polarization; inhibition, % at 3.39 µM; 340,000 compounds, 1.2% hits;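 active = inhibition above the mean of all tested compounds plus 3 SD, cut at about 24% in these data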;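 note: 0% = enzyme with DMSO and 100% = wells lacking PAFAH1B2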
# PAFAH2 FP inh: PAFAH2 (human) inhibition; recombinant PAFAH2, FP-rhodamine activity probe, fluorescence polarization; Q99487; 340,000 compounds, 0.99% hits; inhibition, % at 3.39 µM;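 active = inhibition above the mean over all tested compounds plus 3 SD, cut at about 30% in these data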;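 note: inhibitors block probe labeling of enzyme so polarization drops; 0% = enzyme with DMSO and 100% = wells lacking PAFAH2 protein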
# pPAFAH FP inh: inhibitors of human plasma PAF acetylhydrolase (pPAFAH) | Q13093 | recombinant pPAFAH, FP-rhodamine probe fluorescence polarization | inhibition, % at 3.39 µM | 330,000 compounds, 1.5% hits | AID 463082;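 active = inhibition above the mean inhibition across the screen plus 3 SD, cut at about 25% in these data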;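 note: inhibitors block binding of the rhodamine activity-based probe so polarization drops; 0% = enzyme with DMSO and 100% = wells lacking pPAFAH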
# ABHD4 inh: inhibits mouse alpha/beta hydrolase domain 4; 370,000 compounds, 0.54% hits; AID 720543; inhibition, % at 8.92 µM; purified mABHD4, FP-Rh probe fluorescence polarization;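 active = inhibition exceeding the mean over every tested compound plus 3 SD, cut at about 30% in these data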;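 note: 0% = plate median of compound wells and 100% = S159A mutant with DMSO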
# Target sequence (Q8VD66 whole entry, looked up, the tested form may be a part): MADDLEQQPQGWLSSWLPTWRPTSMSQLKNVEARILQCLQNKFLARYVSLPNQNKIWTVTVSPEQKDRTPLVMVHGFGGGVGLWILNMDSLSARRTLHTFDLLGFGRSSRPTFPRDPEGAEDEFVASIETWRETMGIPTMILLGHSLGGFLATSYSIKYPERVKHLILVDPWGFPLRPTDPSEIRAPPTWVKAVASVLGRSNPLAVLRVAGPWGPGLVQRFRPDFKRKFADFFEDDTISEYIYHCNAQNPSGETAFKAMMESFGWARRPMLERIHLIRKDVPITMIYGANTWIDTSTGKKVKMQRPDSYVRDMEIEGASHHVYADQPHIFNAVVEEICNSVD
#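 assay system = mABHD4 protein | compound dosing = single nominal dose of 8.92 µM, 0.89% DMSO final | read-out basis = percent inhibition of probe binding, normalized to plate controls | schedule = Enzyme–compound pre-incubation 45 min, then probe 60 min, both 25 °C | detection = fluorescence polarization, excitation 525 nm, emission 598 nm, BODIPY TMR filters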
# PAFAH1B3 inh: blocks human PAF acetylhydrolase 1B catalytic subunit 3 | Q15102 | recombinant PAFAH1B3, FP-rhodamine probe, fluorescence polarization | inhibition, % at 3.39 µM | 340,000 compounds, 0.28% hits | AID 492972;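 active = inhibition above the screen-wide average of all tested compounds plus 3 SD, cut at about 25% in these data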;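 note: 0% = enzyme with DMSO only and 100% = wells lacking PAFAH1B3 protein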
# Target sequence (Q15102 whole entry, looked up): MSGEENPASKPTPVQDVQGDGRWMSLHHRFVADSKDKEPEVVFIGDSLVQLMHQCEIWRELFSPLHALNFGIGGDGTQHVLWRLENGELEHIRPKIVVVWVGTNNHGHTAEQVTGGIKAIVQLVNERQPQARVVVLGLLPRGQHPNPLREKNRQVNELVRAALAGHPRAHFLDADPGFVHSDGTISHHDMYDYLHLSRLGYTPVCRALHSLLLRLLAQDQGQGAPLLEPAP
# PAFAH2 confirm: confirmation of human PAFAH2 inhibitors. recombinant PAFAH2, FP-rhodamine activity probe, fluorescence polarization. inhibition, % at 3.39 µM. 2,300 compounds, 65% hits. shares compounds with PAFAH2 FP inh. AID 493030;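 active = mean inhibition over three repeats above a set limit taken from the earlier primary screen, cut at about 30% in these data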;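 note: inhibitor blocks binding of rhodamine activity probe so polarization falls; 0% = enzyme with DMSO and 100% = wells lacking PAFAH2 protein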
# * marks the source's active call; other numbers are inactive results; · = no result shown.
SMILES,HTRA1 inh,PAFAH1B2 inh,PAFAH2 FP inh,pPAFAH FP inh,ABHD4 inh,PAFAH1B3 inh,PAFAH2 confirm
O=C(COC(=O)C1CC2CCCC(C1)C2=O)Nc1ccccc1 (stereo unspecified),14,1,64*,2,2,11,60*
CCn1c(Cc2cccs2)nnc1SCC(=O)c1ccc(Cl)cc1,·,·,·,·,-1,·,·
COc1ccc(C(=O)NCC(=O)OCC(=O)NC23CC4CC(CC(C4)C2)C3)cc1,9,7,58*,5,2,3,44*
O=C(CS(=O)(=O)Cc1ccccc1)Nc1ccc(Cl)cn1,-2,9,61*,18,0,1,40*
CC(COc1ccc(S(C)(=O)=O)cc1)CN1CCC(C(O)(c2ccccc2)c2ccccc2)CC1 (stereo unspecified),·,·,·,·,-3,·,·
O=c1oc(-c2cccc([N+](=O)[O-])c2)nc2ccccc12,-8,5,43*,4,-4,17,48*
O=C(NCCCc1ccccc1)c1cccs1,2,3,5,0,-1,8,·
C=CCn1c(=O)[nH]c2nc3cc(N=CN(C)C)c(C)cc3nc2c1=O,3,2,-1,4,0,2,·
Cc1cc(-c2nc3ccccc3c(=O)o2)ccc1[N+](=O)[O-],0,3,70*,-5,-5,9,70*
Cc1ccccc1CN1CCCCC(NC(=O)c2ccc(F)cc2F)C1=O (stereo unspecified),·,·,·,·,1,·,·
Cc1cccc(-n2c(-c3ccoc3C)n[nH]c2=S)c1,7,-1,-3,-1,7,6,·
COC(=O)[C@H](CC(C)C)N(Cc1cn(Cc2ccccc2)nn1)S(=O)(=O)c1ccc(F)cc1Br,·,·,·,·,-1,·,·
N#C/C(=C\C1=C(N2CCOCC2)C(=C\c2ccc(Cl)cc2)/CC1)C(=O)Nc1ccccc1F,0,-29,-34,-3,-8,-37,·
O=[N+]([O-])c1c(NCCCO)cc(Sc2ccc(Cl)cc2)c2nonc12,-1,2,-1,-1,13,8,·
CCCCNC(=O)COC(=O)c1ccc(N(C)C)cc1,0,-1,76*,17,-3,8,76*
COc1ccc(-c2cc(C(F)(F)F)c(C#N)c(=O)[nH]2)cc1,-6,2,-5,-2,-5,-4,·
Cc1cc(NS(=O)(=O)c2ccccc2)cc(Cl)c1O,-6,0,-1,8,-3,-1,·
O=C(NC1CCCCN(Cc2cccc(C(F)(F)F)c2)C1=O)c1cccc([N+](=O)[O-])c1 (stereo unspecified),·,·,·,·,1,·,·
O=C(COC(=O)c1cccs1)Nc1nc(-c2ccccc2)cs1,-12,-4,9,2,-8,3,·
Cc1ccc(NC(=O)COC(=O)c2c[nH]c3ccccc23)cc1C,-16,4,71*,19,-12,4,71*
O=C(c1ccc(F)cc1)C1CCN(c2ncnc3sccc23)CC1,·,·,·,·,-1,·,·
CSc1ncccc1C(=O)OCC(=O)NC1CCCCC1,9,-4,38*,2,-1,-6,36*
O=C(COC(=O)/C=C/c1ccc(S(=O)(=O)N2CCOCC2)cc1)NCc1ccccc1,3,0,49*,3,-1,2,30*
CC1Cc2ccccc2N1C(=O)COC(=O)/C=C/c1cccc(F)c1 (stereo unspecified),1,1,10,2,-2,1,·
COc1ccc(OC)c(/C=C2\SC(=S)N(C(C(=O)O)c3ccccc3)C2=O)c1 (stereo unspecified),-21,0,32*,4,17,6,15
SMILES,HTRA1 inh,PAFAH1B2 inh,PAFAH2 FP inh,pPAFAH FP inh,ABHD4 inh,PAFAH1B3 inh,PAFAH2 confirm
O=C(CS(=O)(=O)c1ccccc1)Nc1ccccn1,9,7,6,3,-9,7,·
COc1ccccc1NC(=O)c1ccc(NC(=O)COC(=O)C2CCCO2)cc1 (stereo unspecified),-3,0,-1,·,·,-3,·
COc1ccc(/C=C/C(=O)OCC(=O)Nc2ccc(Cl)c(S(=O)(=O)N(C)C)c2)cc1OC,-24,-5,84*,15,-8,-3,75*
Cc1cc(C)cc(NS(=O)(=O)c2ccc(-c3cnc(C4CC4)o3)cc2)c1,-51,-1,3,7,-2,3,·
CNC(=O)C[C@H]1CC[C@H]2[C@@H](COc3ccc(NC(=O)Nc4ccccc4)cc3C(=O)N2C)O1,·,·,·,·,14,·,·
O=C(N/N=C/c1ccccc1O)c1ccncc1,7,-7,0,5,2,-3,·
CCOC(=O)Cc1cc(=O)n2[nH]c(C)c(-c3ccccc3)c2n1,3,-1,-3,16,-6,-5,·
COc1ccc(CNS(=O)(=O)CCNC(=O)c2ccc3c(c2)OCO3)cc1,-3,1,-1,-2,1,6,·
CCOc1cc(C(=O)OCC(=O)Nc2ncc(Cl)c(C)c2Cl)ccc1OCC(=O)N1CCOCC1,4,0,55*,7,17,3,54*
CCCCn1c(N)c(N(CCOC)C(=O)c2cccc(N3C(=O)c4ccccc4C3=O)c2)c(=O)[nH]c1=O,0,-3,45*,6,5,3,-2
Cc1ccc(-n2c(SCC(=O)C(C)(C)C)nnc2-c2cccc(C)c2)cc1,·,·,·,·,6,·,·
Cc1ccc(NC(=O)Cc2nc(CN(C)CC(=O)Nc3ccc(C)cc3)cs2)cc1,-21,9,31*,14,12,5,16
CN1C(=O)C[C@@](C#N)(C(=O)Nc2nc3ccc(F)cc3s2)[C@H]1c1ccccc1,·,·,·,·,0,·,·
COc1ccc(S(=O)(=O)N2CCOCC2)cc1NC(=O)Cc1c(Cl)cccc1Cl,-2,-1,49*,-2,-2,-3,45*
O=C(COC(=O)/C=C/c1ccc(S(=O)(=O)N2CCOCC2)cc1)NC1CCCCCCC1,-14,-1,53*,7,-6,-3,32*
O=C(COC(=O)C1=COCCO1)Nc1cc(S(=O)(=O)N2CCCCC2)ccc1Cl,1,2,57*,7,3,7,41*
O=C(COC(=O)/C=C/c1cccc(F)c1)NC1CCCCCC1,-6,6,82*,10,3,8,80*
Cc1cccc(N2C(=O)c3cccc4c(N)ccc(c34)C2=O)c1,19,12,17,8,29,16,·
CC1CC1C(=O)OCC(=O)NCc1ccccc1 (stereo unspecified),-1,0,36*,2,8,1,25
COc1ccc(S(=O)(=O)Oc2ccc3ccccc3c2)cc1,-19,7,2,0,-17,12,·
CCc1ccc(-n2cc(-c3ccc([N+](=O)[O-])cc3)[nH]c2=S)cc1,1,0,-6,-1,0,-18,·
